What was measured:
α2β4β3-nAChR = α2β4β3-nAChR (Homo sapiens, UniProt P30926+Q15822); experiment: two-electrode voltage clamp, Xenopus oocytes, peak inward current; type: cell-based
Outline: (§1)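 Human α2 and β4 (plus β3 for trinary) subunit cRNAs, ~4 ng each at 1:1 or 1:1:1, are injected into stage VI oocytes. Two to 7 days later, oocytes are clamped at –70 mV in Ringer, pH 7.5.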

α2β4-nAChR = α2β4-nAChR (Homo sapiens, UniProt P30926+Q15822); experiment: as above; type: cell-based
Outline: as §1

α2β4β3-nAChR, sequence (Q15822 27-529): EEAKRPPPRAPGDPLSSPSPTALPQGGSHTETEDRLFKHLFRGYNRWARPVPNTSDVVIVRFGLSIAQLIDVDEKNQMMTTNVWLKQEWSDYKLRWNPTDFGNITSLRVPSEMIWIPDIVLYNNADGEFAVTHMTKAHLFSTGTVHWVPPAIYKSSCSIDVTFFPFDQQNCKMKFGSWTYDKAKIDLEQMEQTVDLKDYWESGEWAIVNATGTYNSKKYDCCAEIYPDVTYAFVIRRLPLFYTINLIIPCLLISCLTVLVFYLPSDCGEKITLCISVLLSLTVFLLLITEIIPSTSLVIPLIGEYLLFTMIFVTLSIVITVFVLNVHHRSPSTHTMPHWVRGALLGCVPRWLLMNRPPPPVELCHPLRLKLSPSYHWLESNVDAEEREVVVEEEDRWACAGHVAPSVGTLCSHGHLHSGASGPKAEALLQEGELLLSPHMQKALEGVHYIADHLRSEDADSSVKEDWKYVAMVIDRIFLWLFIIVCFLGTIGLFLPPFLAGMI
α2β4β3-nAChR, sequence (P30926 22-498): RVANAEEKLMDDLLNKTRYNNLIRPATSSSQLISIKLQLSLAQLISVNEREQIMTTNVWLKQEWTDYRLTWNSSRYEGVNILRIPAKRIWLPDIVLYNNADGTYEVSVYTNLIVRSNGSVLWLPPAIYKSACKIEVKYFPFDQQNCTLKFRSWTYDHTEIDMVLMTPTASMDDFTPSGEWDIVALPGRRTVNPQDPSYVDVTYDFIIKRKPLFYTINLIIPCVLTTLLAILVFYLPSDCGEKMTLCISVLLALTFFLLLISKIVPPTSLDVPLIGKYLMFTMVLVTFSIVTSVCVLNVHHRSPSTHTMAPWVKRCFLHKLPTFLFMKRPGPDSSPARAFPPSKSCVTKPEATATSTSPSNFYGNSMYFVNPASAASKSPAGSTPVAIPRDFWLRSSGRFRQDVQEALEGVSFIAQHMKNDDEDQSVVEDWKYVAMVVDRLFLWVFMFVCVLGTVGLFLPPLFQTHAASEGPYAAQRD
α2β4β3-nAChR, sequence (Q05901 22-458 partner): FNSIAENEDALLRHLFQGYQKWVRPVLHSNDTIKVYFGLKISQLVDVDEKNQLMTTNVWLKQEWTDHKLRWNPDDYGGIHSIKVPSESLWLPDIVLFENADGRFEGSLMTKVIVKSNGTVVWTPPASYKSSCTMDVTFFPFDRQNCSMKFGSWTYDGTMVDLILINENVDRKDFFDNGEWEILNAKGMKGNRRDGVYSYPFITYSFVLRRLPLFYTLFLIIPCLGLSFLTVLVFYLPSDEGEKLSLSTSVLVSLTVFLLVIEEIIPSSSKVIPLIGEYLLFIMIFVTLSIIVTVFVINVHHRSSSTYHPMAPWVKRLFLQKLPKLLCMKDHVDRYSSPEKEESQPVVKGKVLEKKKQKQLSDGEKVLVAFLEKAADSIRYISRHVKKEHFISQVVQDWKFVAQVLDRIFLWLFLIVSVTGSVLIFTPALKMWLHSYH
α2β4-nAChR, sequence (Q15822 27-529): as the sequence (Q15822 27-529) above
α2β4-nAChR, sequence (P30926 22-498): as the sequence (P30926 22-498) above

Compound: CN1CCC[C@H]1c1cccnc1 [nicotine]
- EC50 (α2β4β3-nAChR): 7.3 µM
- EC50 (α2β4-nAChR): 8.6 µM

— PMC3569009 (Journal of neurochemistry, 2012)
